Experimental data reported in ChEMBL document CHEMBL4052646, “Synthesis of nοvel artemisinin dimers with polyamine linkers and evaluation of their potential as anticancer agents” (Bioorg Med Chem, 2017).
Activity calls are given as the source filed them. The calls are words filed in the database; no cut-off is given here.

Assays:
MCF7 [1] = experiment: Induction of necrosis in human MCF7 cells at 10 uM after 48 hrs by Annexin V-FITC/PI staining based flow cytometry; type: functional, cell-based
HUVEC [2] = experiment: Cytotoxicity against HUVEC assessed as reduction in cell number at 10 uM after 48 hrs by MTT assay; type: functional, Homo sapiens
Procedure, shortened: (§1)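 Cells seeded at 10×10^3 (MCF7) or 15×10^3 (HUVEC, primary from umbilical cords, passages 2-3) per well, exposed to agents at different concentrations up to 10 µM for 48 h. MTT added at 1/10 medium volume, 2 h at 37°C, formazan dissolved in acidified isopropanol, absorbance read at 490 nm. Confirmed by haemocytometer counts. IC50 and maximal percent decrease interpolated from graphs. Mean ± S.E.M. versus untreated cells.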

MCF7 [3] = experiment: Decrease in pleiotrophin secretion in conditioned media of human MCF7 cells at 10 uM after 24 hrs by Western blot analysis; type: functional, cell-based
Procedure, shortened: (§2)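 MCF7 cells treated with 10 µM agent for 24 h. PTN in the whole conditioned medium was captured on heparin-Sepharose for 16 h at 4°C and eluted in reducing Laemmli buffer. Lysates were run in parallel. Blots were probed with mouse anti-PTN (1:1,000), normalised to β-actin, and quantified by densitometry as percent of untreated (n=3).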

MCF7 [4] = experiment: Induction of ROS production in human MCF7 cells after 4 to 6 hrs by carboxy-H2DCFDA dye based fluorescence assay; type: functional, cell-based
Procedure, shortened: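 MCF7 cells seeded at 15×10^3/well, exposed to agents 24 h later for 4 h. After PBS washes, cells loaded with 50 µM carboxy-H2DCFDA for 15 min in the dark. Fluorescence read at excitation 492–495 nm and emission 517–527 nm.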

Chorioallantoic membrane = experiment: In vivo antiangiogenic activity in Leghorn chicken embryo chorioallantoic membrane assessed as decrease in total vessel length at 10 nmol/egg after 48 hrs relative to control; type: functional, Gallus gallus; design: scale not given: the % may be the effect or the level left
Procedure, shortened: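 Windows opened in fertilized Leghorn eggs on day 4. On day 9, agent in 20 µl PBS applied to 1 cm² of CAM inside a plastic ring. After 48 h at 37°C, CAMs fixed in situ, excised and air-dried. Total vessel length measured by image analysis as percent change versus control. At least three experiments, 10–20 eggs per point.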

MCF7 [5] = experiment: Induction of apoptosis in human MCF7 cells at 10 uM after 48 hrs by Annexin V-FITC/PI staining based flow cytometry; type: functional, cell-based
MCF7 [6] = experiment: Cytotoxicity against human MCF7 cells assessed as reduction in cell number after 48 hrs by MTT assay; type: functional, cell-based; details: for IC50: MCF7, 48 h; procedure, shortened: as §1
MCF7 [7] = experiment: Cytotoxicity against human MCF7 cells assessed as reduction in cell number at 10 uM after 48 hrs by MTT assay; type: functional; procedure, shortened: as §1
HUVEC [8] = experiment: Cytotoxicity against HUVEC assessed as reduction in cell number after 48 hrs by MTT assay; type: functional, cell-based; details: Homo sapiens; procedure, shortened: as §1
MCF7 [9] = experiment: Decrease in pleiotrophin protein expression in human MCF7 cell lysate at 10 uM after 24 hrs by Western blot analysis; type: functional, cell-based; procedure, shortened: as §2
MCF7 [10] = experiment: Cytotoxicity against human MCF7 cells assessed as reduction in cell number at 10 uM cotreated with spermidine after 48 hrs by MTT assay; type: functional, cell-based
Procedure, shortened: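 MCF7 cells given the conjugate, the unconjugated artemisinin derivative, spermidine, or the derivative plus spermidine, each at 10 µM, for 48 h. Cell number measured by MTT at 490 nm after formazan solubilisation in acidified isopropanol. Reported as mean ± S.E.M. relative to untreated cells.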

Row | Compound | Activity (MCF7 [1]) | Efficacy (HUVEC [2]) [%] | Activity (MCF7 [3]) | Activity (MCF7 [4]) | Activity (Chorioallantoic membrane) [%] | Activity (MCF7 [5]) | Activity (MCF7 [6]) | IC50 (MCF7 [6]) [nM] | Efficacy (MCF7 [7]) [%] | IC50 (HUVEC [8]) [nM] | Activity (MCF7 [9]) | Activity (MCF7 [10])
1 | C[C@H]1[C@@H](CCCOC(=O)NCCCCNC(=O)OCCC[C@H]2O[C@@H]3O[C@@]4(C)CC[C@H]5[C@H](C)CC[C@@H]([C@H]2C)[C@@]35OO4)O[C@@H]2O[C@@]3(C)CC[C@H]4[C@H](C)CC[C@@H]1[C@@]24OO3 | inactive | 27 | Active | Active | 14.3 | inactive | Dose-dependent effect | 1000 | 61 | 3600 | Active | 
2 | COC(=O)N(CCCCNC(=O)OCCOCCN1C(=O)[C@H](C)[C@@H]2CC[C@@H](C)[C@@H]3CC[C@@]4(C)OO[C@]32[C@H]1O4)CCCNC(=O)OCCOCCN1C(=O)[C@H](C)[C@@H]2CC[C@@H](C)[C@@H]3CC[C@@]4(C)OO[C@]32[C@H]1O4 |  |  |  |  |  |  | Dose-dependent effect | 999 | 39 |  |  | 
3 | C[C@@H]1CC[C@H]2[C@@H](C)C(=O)O[C@@H]3O[C@@]4(C)CC[C@@H]1[C@]32OO4 [ARTEMISININ] | inactive | 22 | Active | Active | 6.3 | inactive | Dose-dependent effect |  | 14 | 1100 | Active | 
4 | COC(=O)N(CCCCNC(=O)OCCOCCO[C@H]1O[C@@H]2O[C@@]3(C)CC[C@H]4[C@H](C)CC[C@@H]([C@H]1C)[C@@]24OO3)CCCNC(=O)OCCOCCO[C@H]1O[C@@H]2O[C@@]3(C)CC[C@H]4[C@H](C)CC[C@@H]([C@H]1C)[C@@]24OO3 |  |  |  |  |  |  |  |  | 11.2 |  |  | 
5 | COC(=O)N(CCCCN(CCCNC(=O)OCCOCCN1C(=O)[C@H](C)[C@@H]2CC[C@@H](C)[C@@H]3CC[C@@]4(C)OO[C@]32[C@H]1O4)C(=O)OC)CCCNC(=O)OCCOCCN1C(=O)[C@H](C)[C@@H]2CC[C@@H](C)[C@@H]3CC[C@@]4(C)OO[C@]32[C@H]1O4 |  |  |  |  |  |  | Dose-dependent effect | 1000 | 48 |  |  | 
6 | COC(=O)N(CCCCN(CCCNC(=O)OCCOCCO[C@H]1O[C@@H]2O[C@@]3(C)CC[C@H]4[C@H](C)CC[C@@H]([C@H]1C)[C@@]24OO3)C(=O)OC)CCCNC(=O)OCCOCCO[C@H]1O[C@@H]2O[C@@]3(C)CC[C@H]4[C@H](C)CC[C@@H]([C@H]1C)[C@@]24OO3 |  |  |  |  |  |  | Dose-dependent effect | 1000 | 64 |  |  | 
7 | C[C@H]1[C@@H](O)O[C@@H]2O[C@@]3(C)CC[C@H]4[C@H](C)CC[C@@H]1[C@@]24OO3 [ARTENIMOL] |  | 28 |  |  | 2.8 |  |  |  |  | 1400 |  | 
8 | C[C@H]1[C@@H](OCCOCCOC(=O)NCCCCNC(=O)OCCOCCO[C@H]2O[C@@H]3O[C@@]4(C)CC[C@H]5[C@H](C)CC[C@@H]([C@H]2C)[C@@]35OO4)O[C@@H]2O[C@@]3(C)CC[C@H]4[C@H](C)CC[C@@H]1[C@@]24OO3 |  |  |  |  |  |  | Dose-dependent effect | 1000 | 50 |  |  | 
9 | C[C@@H]1CC[C@H]2[C@@H](C)C(=O)N(CCOCCOC(=O)NCCCCNC(=O)OCCOCCN3C(=O)[C@H](C)[C@@H]4CC[C@@H](C)[C@@H]5CC[C@@]6(C)OO[C@]54[C@H]3O6)[C@@H]3O[C@@]4(C)CC[C@@H]1[C@@]23OO4 | inactive | 23 | Active | Active |  | inactive | Dose-dependent effect | 999 | 52 | 2300 | Active | 
10 | COC(=O)N(CCCCN(CCCNC(=O)OCCC[C@H]1O[C@@H]2O[C@@]3(C)CC[C@H]4[C@H](C)CC[C@@H]([C@H]1C)[C@@]24OO3)C(=O)OC)CCCNC(=O)OCCC[C@H]1O[C@@H]2O[C@@]3(C)CC[C@H]4[C@H](C)CC[C@@H]([C@H]1C)[C@@]24OO3 | inactive | 27 | Active | Active | 22 | inactive | Dose-dependent effect | 1000 | 70 | 7500 | Active | 
11 | COC(=O)N(CCCCNC(=O)OCCC[C@H]1O[C@@H]2O[C@@]3(C)CC[C@H]4[C@H](C)CC[C@@H]([C@H]1C)[C@@]24OO3)CCCNC(=O)OCCC[C@H]1O[C@@H]2O[C@@]3(C)CC[C@H]4[C@H](C)CC[C@@H]([C@H]1C)[C@@]24OO3 | inactive | 35 | Active | inactive | 12 | inactive | Dose-dependent effect | 1000 | 76 | 1200 | Active | 
12 | C[C@H]1[C@@H](CCCO)O[C@@H]2O[C@]3(C)CC[C@H]4[C@H](C)CC[C@@H]1[C@@]24OO3 |  |  |  |  |  |  |  |  |  |  |  | inactive
